Published values pooled from the literature.
Target: Calcium/calmodulin-dependent protein kinase type II subunit alpha (CAMK2A, Homo sapiens, UniProt Q9UQM7)

SMILES | assay | setting | measurement | result
Cn1cc(-c2cccc(N3CCc4c(sc5c4CC(C)(C)C5)C3=O)c2CO)cc(Nc2ccncn2)c1=O | enzyme activity, inhibitor | 1 µM | inhibition | -7%
N#CC1(c2ccccn2)CCN(Cc2cc(C(=O)O)c(=O)n3ccccc23)CC1 | cell-free assay, competition with immobilised ligand | 1 µM | remaining binding | 83%
Nc1ncc(-c2nc(N3CCOCC3)nc(N3CCOCC3)n2)c(C(F)F)n1 | binding, competition with immobilised ligand | 10 µM | remaining binding | 64%
Cn1cc(-c2cc(F)cc(N3CCn4c(cc5c4CCCC5)C3=O)c2CO)cc(Nc2ccc(N3CCN(C4COC4)CC3)cn2)c1=O | enzyme activity, inhibitor | 0.1 µM | inhibition | 12%
Cc1ncc(C)n2nc(/C=C/c3nc(N4CCCC4)cc(N4CCOCC4)n3)nc12 | enzyme activity, inhibitor | 10 µM | inhibition | 6%
COc1ncccc1-c1cnn2ccc(N3CCN(C(=O)OC(C)C)CC3)nc12 | binding, competition with immobilised ligand | 1 µM | remaining binding | 70%
Cc1nn(C)cc1-c1nc2c(N3CCN(Cc4ccc(Cl)cc4)CC3)c(Cl)cnc2[nH]1 | binding, competition with immobilised ligand | 1 µM | remaining binding | 95%
O=c1[nH]c2ccccc2n1C1CCN(Cc2ccc(-c3[nH]c4cc5ncnc5cc4nc3-c3ccccc3)cc2)CC1 | cell-free assay | 0.5 µM | remaining signal | 109%
O=C(Nc1cccnn1)N1CCN([C@@H]2CCOc3cc(C(F)(F)F)ccc32)CC1 | cell-free assay | 20 µM | inhibition | 3%
Cn1cncc1[C@](O)(COc1ccc(C#N)cc1-c1ccc(OC(F)(F)F)cc1)c1ccc(C#N)cc1 | cell-free assay, competition with immobilised ligand | 1 µM | remaining binding | 95%
